“And” between values parts separate entries of the source, which are not always exact repeats. Identical values can stand only once.
Test system: U2OS
Experiment: Multiplex assay against U2OS
Assay type: toxicity, cell-based
Conditions: human
Method in brief: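 Cells stained live at seeding with Hoechst33342, BioTracker Green Microtubule Cytoskeleton Dye, MitoTracker Red and Annexin V Alexa Fluor 680 were imaged on a CQ1 microscope at 37°C and 5% CO2 after compound addition. Their classification by CellPathfinder machine-learning gating ran from Hoechst high-intensity objects versus normal cells, to healthy, pyknosed or fragmented nuclei among normal cells, to mitotic or apoptotic among pyknosed cells. Tubulin, mitochondrial-mass and membrane-permeability phenotypes are per cents of healthy-nucleus cells.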

[1] = 12 h, 1 µM, compound concentration 1 uM
[2] = 12 h, 10 µM, compound concentration 10 uM
[3] = 24 h, 1 µM, compound concentration 1 uM
[4] = 24 h, 10 µM, compound concentration 10 uM
[5] = 48 h, 1 µM, compound concentration 1 uM
[6] = 48 h, 10 µM, compound concentration 10 uM

SMILES: CCOC(=O)c1cnn(-c2ccc(NC(=O)C(Cl)=C(Cl)Cl)cc2)c1C(F)(F)F
- Population Apoptotic (%) [1]: 35.29% and 57.89%
- Population Fragmented Nuclei (%) [1]: 2.52% and 2.35%
- Population Healthy Nuclei (%) [1]: 88.92% and 86.47%
- Population Hoechst High Intensity Objects (%) [1]: 0%
- Population Membrane Permeable-Phenotype (%) [1]: 0.57% and 2.72%
- Population Mitochondria Different-Phenotype (%) [1]: 0.85% and 4.76%
- Population Mitotic Cells (%) [1]: 64.71% and 42.11%
- Population Normal (%) [1]: 100%
- Population Pyknosed Nuclei (%) [1]: 8.56% and 11.18%
- Population Tubulin-Different-Phenotype (%) [1]: 0.57% and 0%
- Total Cell Count [1]: 397 and 170
- Population Apoptotic (%) [2]: 21.96% and 33.6%
- Population Fragmented Nuclei (%) [2]: 2.71% and 4.35%
- Population Healthy Nuclei (%) [2]: 8.13% and 5.07%
- Population Hoechst High Intensity Objects (%) [2]: 0%
- Population Membrane Permeable-Phenotype (%) [2]: 11.11% and 28.57%
- Population Mitotic Cells (%) [2]: 78.04% and 66.4%
- Population Normal (%) [2]: 100%
- Population Pyknosed Nuclei (%) [2]: 89.16% and 90.58%
- Population Tubulin-Different-Phenotype (%) [2]: 25.93% and 14.29%
- Total Cell Count [2]: 332 and 138
- Population Apoptotic (%) [3]: 36.07% and 39.02%
- Population Fragmented Nuclei (%) [3]: 1.33% and 1.84%
- Population Healthy Nuclei (%) [3]: 87.12% and 79.26%
- Population Hoechst High Intensity Objects (%) [3]: 0%
- Population Membrane Permeable-Phenotype (%) [3]: 0.43% and 0.58%
- Population Mitochondria Different-Phenotype (%) [3]: 0.43% and 4.07%
- Population Mitotic Cells (%) [3]: 63.93% and 60.98%
- Population Normal (%) [3]: 100%
- Population Pyknosed Nuclei (%) [3]: 11.55% and 18.89%
- Population Tubulin-Different-Phenotype (%) [3]: 0.22% and 0%
- Total Cell Count [3]: 528 and 217
- Population Apoptotic (%) [4]: 65.22% and 84.92%
- Population Fragmented Nuclei (%) [4]: 3.27% and 2.76%
- Population Healthy Nuclei (%) [4]: 7.74% and 10.34%
- Population Hoechst High Intensity Objects (%) [4]: 0%
- Population Membrane Permeable-Phenotype (%) [4]: 30.77% and 46.67%
- Population Mitochondria Different-Phenotype (%) [4]: 0% and 13.33%
- Population Mitotic Cells (%) [4]: 34.78% and 15.08%
- Population Normal (%) [4]: 100%
- Population Pyknosed Nuclei (%) [4]: 88.99% and 86.9%
- Population Tubulin-Different-Phenotype (%) [4]: 57.69% and 60%
- Total Cell Count [4]: 336 and 145
- Population Apoptotic (%) [5]: 48.86% and 64.44%
- Population Fragmented Nuclei (%) [5]: 5.03% and 2.12%
- Population Healthy Nuclei (%) [5]: 85.95% and 84.24%
- Population Hoechst High Intensity Objects (%) [5]: 0%
- Population Membrane Permeable-Phenotype (%) [5]: 1.31% and 2.52%
- Population Mitochondria Different-Phenotype (%) [5]: 0.12% and 2.16%
- Population Mitotic Cells (%) [5]: 51.14% and 35.56%
- Population Normal (%) [5]: 100%
- Population Pyknosed Nuclei (%) [5]: 9.03% and 13.64%
- Population Tubulin-Different-Phenotype (%) [5]: 1.07% and 1.44%
- Total Cell Count [5]: 975 and 330
- Population Apoptotic (%) [6]: 86.63% and 98.18%
- Population Fragmented Nuclei (%) [6]: 2.51% and 10.64%
- Population Healthy Nuclei (%) [6]: 38.87% and 50.35%
- Population Hoechst High Intensity Objects (%) [6]: 0%
- Population Membrane Permeable-Phenotype (%) [6]: 8.06% and 23.94%
- Population Mitochondria Different-Phenotype (%) [6]: 11.29% and 15.49%
- Population Normal (%) [6]: 100%
- Population Pyknosed Nuclei (%) [6]: 58.62% and 39.01%
- Population Tubulin-Different-Phenotype (%) [6]: 66.94% and 47.89%
- Total Cell Count [6]: 319 and 141

SMILES: COc1ccc2[nH]c(I)c(CCNC(C)=O)c2c1 [IODOMELATONIN]
- Population Apoptotic (%) [1]: 68% and 37%
- Population Fragmented Nuclei (%) [1]: 19% and 11%
- Population Healthy Nuclei (%) [1]: 74% and 83%
- Population Hoechst High Intensity Objects (%) [1]: 2% and 0%
- Population Membrane Permeable-Phenotype (%) [1]: 4% and 5%
- Population Mitochondria Different-Phenotype (%) [1]: 3% and 1%
- Population Mitotic Cells (%) [1]: 31% and 62%
- Population Normal (%) [1]: 97% and 99%
- Population Pyknosed Nuclei (%) [1]: 5%
- Population Tubulin-Different-Phenotype (%) [1]: 1% and 2%
- Total Cell Count [1]: 282 and 156
- Population Apoptotic (%) [2]: 77% and 80%
- Population Fragmented Nuclei (%) [2]: 25% and 41%
- Population Healthy Nuclei (%) [2]: 64% and 54%
- Population Hoechst High Intensity Objects (%) [2]: 3% and 0%
- Population Membrane Permeable-Phenotype (%) [2]: 2% and 10%
- Population Mitochondria Different-Phenotype (%) [2]: 1% and 6%
- Population Mitotic Cells (%) [2]: 22% and 20%
- Population Normal (%) [2]: 96% and 99%
- Population Pyknosed Nuclei (%) [2]: 9% and 3%
- Population Tubulin-Different-Phenotype (%) [2]: 1% and 2%
- Total Cell Count [2]: 231 and 134
- Population Apoptotic (%) [3]: 86% and 80%
- Population Fragmented Nuclei (%) [3]: 16% and 15%
- Population Healthy Nuclei (%) [3]: 75% and 78%
- Population Hoechst High Intensity Objects (%) [3]: 1%
- Population Membrane Permeable-Phenotype (%) [3]: 3% and 8%
- Population Mitochondria Different-Phenotype (%) [3]: 1% and 0%
- Population Mitotic Cells (%) [3]: 13% and 20%
- Population Normal (%) [3]: 98%
- Population Pyknosed Nuclei (%) [3]: 8% and 5%
- Population Tubulin-Different-Phenotype (%) [3]: 2%
- Total Cell Count [3]: 354 and 179
- Population Apoptotic (%) [4]: 95% and 88%
- Population Fragmented Nuclei (%) [4]: 25% and 34%
- Population Healthy Nuclei (%) [4]: 66% and 59%
- Population Hoechst High Intensity Objects (%) [4]: 1%
- Population Membrane Permeable-Phenotype (%) [4]: 4% and 7%
- Population Mitochondria Different-Phenotype (%) [4]: 1% and 5%
- Population Mitotic Cells (%) [4]: 4% and 11%
- Population Normal (%) [4]: 98%
- Population Pyknosed Nuclei (%) [4]: 8% and 5%
- Population Tubulin-Different-Phenotype (%) [4]: 1% and 2%
- Total Cell Count [4]: 273 and 153
- Population Apoptotic (%) [5]: 92% and 86%
- Population Fragmented Nuclei (%) [5]: 12% and 13%
- Population Healthy Nuclei (%) [5]: 79% and 81%
- Population Hoechst High Intensity Objects (%) [5]: 1%
- Population Membrane Permeable-Phenotype (%) [5]: 5% and 4%
- Population Mitochondria Different-Phenotype (%) [5]: 2%
- Population Mitotic Cells (%) [5]: 7% and 13%
- Population Normal (%) [5]: 98%
- Population Pyknosed Nuclei (%) [5]: 7% and 5%
- Population Tubulin-Different-Phenotype (%) [5]: 3%
- Total Cell Count [5]: 509 and 284
- Population Apoptotic (%) [6]: 97% and 100%
- Population Fragmented Nuclei (%) [6]: 21% and 29%
- Population Healthy Nuclei (%) [6]: 68% and 65%
- Population Hoechst High Intensity Objects (%) [6]: 2% and 0%
- Population Membrane Permeable-Phenotype (%) [6]: 5% and 7%
- Population Mitochondria Different-Phenotype (%) [6]: 0% and 5%
- Population Mitotic Cells (%) [6]: 2% and 0%
- Population Normal (%) [6]: 97% and 99%
- Population Pyknosed Nuclei (%) [6]: 9% and 5%
- Population Tubulin-Different-Phenotype (%) [6]: 2% and 4%
- Total Cell Count [6]: 373 and 209

From ChEMBL document CHEMBL5724801, “EUbOPEN Chemogenomics Library - Multiplex” (2024)
